Calls of active or inactive are those of the source. The calls are words filed in the database; no cut-off is given here.
Experiments:
[1] = biological target: T1, C-X-C chemokine receptor type 5 (Homo sapiens) (UniProt P32302); assay: Inhibition of CXCR5 at 1 uM
T1 sequence (whole entry): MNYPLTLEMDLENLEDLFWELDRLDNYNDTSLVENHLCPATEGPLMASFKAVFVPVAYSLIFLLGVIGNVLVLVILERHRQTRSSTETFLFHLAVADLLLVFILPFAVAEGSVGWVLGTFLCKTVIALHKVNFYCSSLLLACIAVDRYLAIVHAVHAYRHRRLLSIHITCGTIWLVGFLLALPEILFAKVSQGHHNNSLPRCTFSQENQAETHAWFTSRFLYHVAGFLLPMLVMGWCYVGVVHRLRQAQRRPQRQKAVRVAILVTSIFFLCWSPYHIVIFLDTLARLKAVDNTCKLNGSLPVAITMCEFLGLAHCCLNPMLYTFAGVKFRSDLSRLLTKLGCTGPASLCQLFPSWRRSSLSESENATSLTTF
Summary of the method: (§1)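 Cerep selectivity panel of over 50 ion channels, transporters, chemokine receptors and other GPCRs. Single test concentration of 1 μM, scored for significant inhibition.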

Rattus norvegicus [2] = assay: AUC in rat at 10 mg/kg, po; assay type: ADME, organism-based, Plasma; design: dose 10 mg/kg, route oral; details: in vivo
Summary of the method: (§2)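 Pharmacokinetics run in rats, dogs, cynomolgus monkeys and chimpanzees, with two animals per species for the iv arm and two per species for the oral arm. Parameters were derived per species and route: CL, Vss and T1/2 from iv dosing; Cmax, Tmax, AUC, T1/2 and F% from oral dosing. Values are reported as mean ± spread.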

[3] = Half life in cynomolgus monkey at 30 mg/kg, po; assay type: ADME, organism-based, Macaca fascicularis; design: dose 30 mg/kg, route oral; details: in vivo; summary of the method: as §2
[4] = Oral bioavailability in chimpanzee at 4 mg/kg; assay type: ADME, organism-based, Pan troglodytes; details: in vivo; summary of the method: as §2
Mus musculus = assay: Dose normalized AUC in mouse at 10 mg/kg, po; assay type: ADME, organism-based; design: dose 10 mg/kg, route oral; details: in vivo
Summary of the method: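 Mouse oral PK screen by cassette dosing at 10 mg/kg, three animals per cassette. AUC is dose-normalized.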

[5] = biological target: T2, C-C chemokine receptor type 2 (Homo sapiens, UniProt P41597); assay: Inhibition of human CCR2-mediated intracellular calcium mobilization by cell based assay; assay type: functional
T2 sequence (P41597 whole entry): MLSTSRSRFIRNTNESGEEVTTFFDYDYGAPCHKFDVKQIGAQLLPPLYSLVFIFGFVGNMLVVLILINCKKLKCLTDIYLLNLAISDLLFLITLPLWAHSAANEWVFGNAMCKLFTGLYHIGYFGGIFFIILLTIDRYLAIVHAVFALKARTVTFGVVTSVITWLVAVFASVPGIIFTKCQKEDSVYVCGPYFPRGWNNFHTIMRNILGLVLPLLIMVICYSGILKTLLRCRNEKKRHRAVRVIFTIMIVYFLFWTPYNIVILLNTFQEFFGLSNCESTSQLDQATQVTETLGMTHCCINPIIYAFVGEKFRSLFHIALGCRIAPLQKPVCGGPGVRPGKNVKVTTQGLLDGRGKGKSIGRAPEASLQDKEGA

[6] = Half life in rat at 5 mg/kg, iv; assay type: ADME, organism-based; design: dose 5 mg/kg, route intravenous; details: in vivo; summary of the method: as §2
[7] = Half life in rat at 10 mg/kg, po; assay type: ADME, organism-based; design: dose 10 mg/kg, route oral; details: in vivo; summary of the method: as §2
Rattus norvegicus [8] = assay: Oral bioavailability in rat at 10 mg/kg; assay type: ADME, organism-based; details: in vivo; summary of the method: as §2
[9] = Half life in human administered as qd; assay type: ADME, organism-based; details: in vivo
[10] = Half life in cynomolgus monkey at 5 mg/kg, iv; assay type: ADME, organism-based, Macaca fascicularis; design: dose 5 mg/kg, route intravenous; details: in vivo; summary of the method: as §2
[11] = Oral bioavailability in cynomolgus monkey at 30 mg/kg; assay type: ADME, organism-based, Macaca fascicularis; details: in vivo; summary of the method: as §2
[12] = biological target: C-C chemokine receptor type 5 (Homo sapiens) (UniProt P51681); assay: Inhibition of CCR5 at 1 uM; summary of the method: as §1
Chain of C-C chemokine receptor type 5 (Homo sapiens) (P51681 whole entry, looked up): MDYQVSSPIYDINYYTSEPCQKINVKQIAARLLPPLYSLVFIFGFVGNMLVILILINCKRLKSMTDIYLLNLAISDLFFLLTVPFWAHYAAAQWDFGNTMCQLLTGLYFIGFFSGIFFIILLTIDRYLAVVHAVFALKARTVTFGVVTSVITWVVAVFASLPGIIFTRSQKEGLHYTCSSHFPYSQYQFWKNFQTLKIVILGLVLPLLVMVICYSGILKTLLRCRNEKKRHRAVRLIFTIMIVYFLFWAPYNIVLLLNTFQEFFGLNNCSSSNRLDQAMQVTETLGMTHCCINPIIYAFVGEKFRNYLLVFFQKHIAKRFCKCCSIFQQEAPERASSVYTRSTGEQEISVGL

[13] = AUC in dog at 30 mg/kg, po; assay type: ADME, organism-based, Canis lupus familiaris; design: dose 30 mg/kg, route oral; details: plasma; summary of the method: as §2
[14] = Cmax in cynomolgus monkey at 30 mg/kg, po; assay type: ADME, organism-based, Macaca fascicularis; design: dose 30 mg/kg, route oral; details: in vivo; summary of the method: as §2
[15] = AUC in cynomolgus monkey at 30 mg/kg, po; assay type: ADME, organism-based, Macaca fascicularis; design: dose 30 mg/kg, route oral; details: plasma; summary of the method: as §2
Cytochrome P450 2C9 = Cytochrome P450 2C9 (Homo sapiens, UniProt P11712); assay: Inhibition of CYP2C9; assay type: ADME
Chain of Cytochrome P450 2C9 (P11712 whole entry): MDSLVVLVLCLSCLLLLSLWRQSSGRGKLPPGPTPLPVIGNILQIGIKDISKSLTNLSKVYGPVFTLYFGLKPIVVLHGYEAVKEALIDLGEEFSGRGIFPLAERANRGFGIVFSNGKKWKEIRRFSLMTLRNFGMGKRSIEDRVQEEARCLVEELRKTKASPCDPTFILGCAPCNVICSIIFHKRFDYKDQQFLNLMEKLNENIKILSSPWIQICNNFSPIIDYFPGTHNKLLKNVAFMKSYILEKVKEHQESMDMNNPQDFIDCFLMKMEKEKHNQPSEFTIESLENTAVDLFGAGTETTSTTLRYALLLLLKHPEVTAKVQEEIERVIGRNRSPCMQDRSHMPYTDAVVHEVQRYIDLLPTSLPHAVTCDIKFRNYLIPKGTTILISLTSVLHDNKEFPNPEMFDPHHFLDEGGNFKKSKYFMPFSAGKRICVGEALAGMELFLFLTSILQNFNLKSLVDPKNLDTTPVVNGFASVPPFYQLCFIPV

[16] = Half life in chimpanzee at 1 mg/kg, iv; assay type: ADME, organism-based, Pan troglodytes; design: dose 1 mg/kg, route intravenous; details: in vivo; summary of the method: as §2
Liver [17] = assay: Metabolic stability in human liver S9 fraction assessed as glutathione adduct formation in presence of glutathione; assay type: ADME, subcellular
[18] = Half life in chimpanzee at 4 mg/kg, po; assay type: ADME, organism-based, Pan troglodytes; design: dose 4 mg/kg, route oral; details: in vivo; summary of the method: as §2
Cytochrome P450 2D6 = Cytochrome P450 2D6 (Homo sapiens, UniProt P10635); assay: Inhibition of CYP2D6; assay type: ADME
Chain of Cytochrome P450 2D6 (P10635 whole entry): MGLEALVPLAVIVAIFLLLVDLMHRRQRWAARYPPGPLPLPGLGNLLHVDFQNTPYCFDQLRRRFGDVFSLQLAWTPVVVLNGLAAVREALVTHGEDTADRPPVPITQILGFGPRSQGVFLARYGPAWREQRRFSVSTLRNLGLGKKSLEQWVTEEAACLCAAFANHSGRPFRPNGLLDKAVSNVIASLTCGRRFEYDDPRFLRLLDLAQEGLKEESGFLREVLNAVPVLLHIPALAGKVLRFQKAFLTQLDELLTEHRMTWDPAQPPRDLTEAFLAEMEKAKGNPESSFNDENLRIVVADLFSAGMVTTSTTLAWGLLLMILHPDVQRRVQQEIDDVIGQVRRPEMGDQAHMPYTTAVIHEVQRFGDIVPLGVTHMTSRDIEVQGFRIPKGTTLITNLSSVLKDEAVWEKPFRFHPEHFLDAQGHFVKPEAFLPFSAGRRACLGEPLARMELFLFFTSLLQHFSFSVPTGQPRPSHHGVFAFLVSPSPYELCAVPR

[19] = biological target: T2, C-C chemokine receptor type 2; assay: Inhibition of human CCR2-mediated Erk phosphorylation
[20] = Cmax in rat at 10 mg/kg, po; assay type: ADME, organism-based; design: dose 10 mg/kg, route oral; details: in vivo; summary of the method: as §2
[21] = Oral bioavailability in dog at 30 mg/kg; assay type: ADME, organism-based, Canis lupus familiaris; details: in vivo; summary of the method: as §2
[22] = Cmax in dog at 30 mg/kg, po; assay type: ADME, organism-based, Canis lupus familiaris; design: dose 30 mg/kg, route oral; details: in vivo; summary of the method: as §2
Rattus norvegicus [23] = assay: Clearance in rat at 5 mg/kg, iv; assay type: ADME, organism-based; design: dose 5 mg/kg, route intravenous; details: in vivo; summary of the method: as §2
[24] = biological target: T3, C-C chemokine receptor type 1 (Homo sapiens) (UniProt P32246); assay: Inhibition of CCR1 at 1 uM; summary of the method: as §1
T3 sequence (whole entry): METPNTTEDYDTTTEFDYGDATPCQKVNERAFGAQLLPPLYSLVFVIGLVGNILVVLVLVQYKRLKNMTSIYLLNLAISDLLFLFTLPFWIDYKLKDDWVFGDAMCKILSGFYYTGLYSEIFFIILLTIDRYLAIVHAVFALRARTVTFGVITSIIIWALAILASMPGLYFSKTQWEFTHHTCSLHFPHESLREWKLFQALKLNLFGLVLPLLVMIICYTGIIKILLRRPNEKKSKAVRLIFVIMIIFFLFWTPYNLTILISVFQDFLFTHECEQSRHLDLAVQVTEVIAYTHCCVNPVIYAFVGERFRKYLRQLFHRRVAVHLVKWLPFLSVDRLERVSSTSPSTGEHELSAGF

[25] = biological target: T4, C-X-C chemokine receptor type 3 (Homo sapiens) (UniProt P49682); assay: Inhibition of CXCR3 at 1 uM; summary of the method: as §1
T4 sequence (whole entry): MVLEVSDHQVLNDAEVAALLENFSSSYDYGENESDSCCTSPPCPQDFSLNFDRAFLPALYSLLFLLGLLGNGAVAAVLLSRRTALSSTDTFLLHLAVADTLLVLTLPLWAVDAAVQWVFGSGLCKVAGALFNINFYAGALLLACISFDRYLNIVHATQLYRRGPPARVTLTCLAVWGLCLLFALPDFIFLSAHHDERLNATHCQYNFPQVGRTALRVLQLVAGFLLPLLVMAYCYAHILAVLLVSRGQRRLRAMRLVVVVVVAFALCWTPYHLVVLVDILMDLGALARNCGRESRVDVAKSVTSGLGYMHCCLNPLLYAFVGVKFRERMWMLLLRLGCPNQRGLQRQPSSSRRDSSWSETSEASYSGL

[26] = Half life in dog at 5 mg/kg, iv; assay type: ADME, organism-based, Canis lupus familiaris; design: dose 5 mg/kg, route intravenous; details: in vivo; summary of the method: as §2
Cytochrome P450 2C19 = Cytochrome P450 2C19 (Homo sapiens, UniProt P33261); assay: Inhibition of CYP2C19; assay type: ADME
Chain of Cytochrome P450 2C19 (P33261 whole entry): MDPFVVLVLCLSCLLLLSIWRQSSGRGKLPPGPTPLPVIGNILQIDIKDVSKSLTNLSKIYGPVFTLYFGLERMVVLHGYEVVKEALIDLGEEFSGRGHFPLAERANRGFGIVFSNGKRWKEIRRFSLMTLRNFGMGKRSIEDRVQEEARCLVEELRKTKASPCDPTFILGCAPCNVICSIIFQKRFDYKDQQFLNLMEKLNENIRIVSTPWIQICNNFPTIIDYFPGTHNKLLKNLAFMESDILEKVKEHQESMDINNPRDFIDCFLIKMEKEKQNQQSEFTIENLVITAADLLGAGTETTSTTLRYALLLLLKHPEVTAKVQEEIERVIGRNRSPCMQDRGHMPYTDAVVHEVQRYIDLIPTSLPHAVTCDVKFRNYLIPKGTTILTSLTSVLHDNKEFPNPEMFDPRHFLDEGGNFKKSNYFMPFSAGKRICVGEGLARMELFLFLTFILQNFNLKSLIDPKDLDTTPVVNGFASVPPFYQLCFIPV

[27] = Clearance in chimpanzee at 1 mg/kg, iv; assay type: ADME, organism-based, Pan troglodytes; design: dose 1 mg/kg, route intravenous; details: in vivo; summary of the method: as §2
[28] = Half life in dog at 30 mg/kg, po; assay type: ADME, organism-based, Canis lupus familiaris; design: dose 30 mg/kg, route oral; details: in vivo; summary of the method: as §2
[29] = Tmax in chimpanzee at 4 mg/kg, po; assay type: ADME, organism-based, Pan troglodytes; design: dose 4 mg/kg, route oral; details: in vivo; summary of the method: as §2
[30] = Cmax in chimpanzee at 4 mg/kg, po; assay type: ADME, organism-based, Pan troglodytes; design: dose 4 mg/kg, route oral; details: in vivo; summary of the method: as §2
[31] = biological target: T2, C-C chemokine receptor type 2; assay: Displacement of [125I]MCP1 from CCR2 in human PBMC after 30 mins by gamma counter
[32] = AUC in chimpanzee at 4 mg/kg, po; assay type: ADME, organism-based, Pan troglodytes; design: dose 4 mg/kg, route oral; details: plasma; summary of the method: as §2
Liver [33] = assay: Metabolic stability in human liver S9 fraction assessed as glutathione adduct formation in presence of glutathione and NADPH; assay type: ADME, subcellular
[34] = Tmax in dog at 30 mg/kg, po; assay type: ADME, organism-based, Canis lupus familiaris; design: dose 30 mg/kg, route oral; details: in vivo; summary of the method: as §2
[35] = Induction of cytochrome P450 up to 10 uM by luminometric luciferase assay; assay type: ADME
[36] = Clearance in cynomolgus monkey at 5 mg/kg, iv; assay type: ADME, organism-based, Macaca fascicularis; design: dose 5 mg/kg, route intravenous; details: in vivo; summary of the method: as §2
[37] = Tmax in rat at 10 mg/kg, po; assay type: ADME, organism-based; design: dose 10 mg/kg, route oral; details: in vivo; summary of the method: as §2

In the case of `COc1ccc([C@]2(O)CC[C@H](N3CC[C@@H](NC(=O)CNC(=O)c4cccc(C(F)(F)F)c4)C3)CC2)cn1.CS(=O)(=O)O`, the inhibition [1] is reported as “inactive”, the AUC (Rattus norvegicus [2]) is reported as 3.657 µM·h and the half-life [3] is reported as 5.1 h. It also gave a bioavailability [4] of 23%, an AUC/dose (Mus musculus) of 617 nM·h and an IC50 [5] of 6 nM. The half-life [6] was 2.8 h, the half-life [7] was 2.9 h and the F (Rattus norvegicus [8]) was 20%. The half-life [9] was 15 h, the half-life [10] was 2.2 h and the bioavailability [11] was 13%. For the same compound, the inhibition [12] was “inactive”, the AUC [13] was 33.3 µM·h and the Cmax [14] was 2630 nM. It also gave an AUC [15] of 9.08 µM·h, an IC50 (Cytochrome P450 2C9) greater than 25000 nM and a half-life [16] of 3.8 h. The Stability (Liver [17]) was “Stable”, the half-life [18] was 5.3 h and the IC50 (Cytochrome P450 2D6) was greater than 25000 nM. It also gave an IC50 [19] of 2.6 nM, a Cmax [20] of 573 nM and a bioavailability [21] of 31%. For the same compound, the Cmax [22] was 7810 nM, the CL (Rattus norvegicus [23]) was 56.7 mL/min/kg and the inhibition [24] was “inactive”. For the same compound, the inhibition [25] was “inactive”, the half-life [26] was 3.5 h and the IC50 (Cytochrome P450 2C19) was greater than 25000 nM. It also gave a clearance [27] of 5.83 mL/min/kg, a half-life [28] of 3.3 h and a Tmax [29] of 2 h. For the same compound, the Cmax [30] was 1120 nM, the IC50 [31] was 3.7 nM and the AUC [32] was 4.94 µM·h. The Stability (Liver [33]) was “Stable”, the Tmax [34] was 1.5 h and the Activity [35] was “Not Active”. It also gave a clearance [36] of 13.7 mL/min/kg and a Tmax [37] of 4 h.

Source: ChEMBL document CHEMBL1949557, “Discovery of INCB3284, a Potent, Selective, and Orally Bioavailable hCCR2 Antagonist” (ACS Med Chem Lett, 2011)
